LANA-nucl inh: LANA-nucleosome interaction inhibition; FITC-LANA1-23 / chicken nucleosome fluorescence polarization; stronger effect = lower value; z-score (concentration not given with the values); 0.3% of 51,000 active; AID 720717;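 active means both repeat wells score below -2 in polarization z-score versus plate sample wells, excluding overly bright wells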
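Test system: purified chicken nucleosomes with FITC-labelled LANA N-terminal peptide (1-23); Input: 240 nM purified chicken nucleosomes (480 nM peptide binding sites), final; Medium: TEN-BT buffer, pH 7.5; Timing: 10–45 min, room temperature; Technique: fluorescence polarization, 480 nm excitation, 535 nm parallel and perpendicular emission; Replication: duplicates.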
BasE inh: BasE siderophore biosynthesis inhibition; purified BasE, fluorescence polarization binding displacement; 0.1% of 84,000 active; inhibition, % (no concentration beside the values); AID 485350; in the data active means inhibition above about 25%, passing the limit was not always enough
A number is an active result; i = inactive; nt = no result given; ! = repeats disagree. The sample as a whole holds a higher share of hits than the screen did.

SMILES | LANA-nucl inh | BasE inh
Cc1cc2c3c([nH]c2cc1S(=O)(=O)NCCCc1ccco1)CCCC3=O | i | i
CC[C@@]1(O)C[C@H](O[C@H]2C[C@H](N(C)C)[C@H](O[C@H]3C[C@H](O)[C@H](O[C@H]4CCC(=O)[C@H](C)O4)[C@H](C)O3)[C@H](C)O2)c2c(cc3c(c2O)C(=O)c2c(O)cccc2C3=O)[C@H]1C(=O)OC | i | nt
C[C@@H]1CCC2[C@](C)(CO)[C@@H](O)CC[C@]2(C)[C@@]12CCC1(COC(=O)C1)O2 (some centres undefined) | i | i
Cc1noc(C)c1CSc1ccccc1C(=O)OCc1nnc(-c2ccccc2)o1 | nt | i
CN1CCN(c2nc(C#N)c(C#N)nc2C(C#N)=C2Nc3ccccc3N2)CC1 | i | i
Cc1cc(C(=O)NCC(C)c2ccccc2)n[nH]1 (centres undefined) | -2.2 | i
Cc1ccc(CCNC(=O)c2ccc3nc(-c4ccco4)c(-c4ccco4)nc3c2)cc1 | i | i
CC(=O)O/N=C(\N)Cc1csc2ccc(Cl)cc12 | i | i
Cn1cccc1/C=C1/SC(=S)N(c2ccc(C(=O)O)cc2)C1=O | i | i
O=C(Cn1cnnn1)NC1CCCc2ccccc21 (centres undefined) | nt | i
Cc1cccc(C)c1N(C)C(=O)c1cnccc1C(F)(F)F | i | i
CC(C)CC1C2CN(Cc3ccccc3)CC=C2C(C#N)=C(N)C1(C#N)C#N (centres undefined) | i | i
COc1cccc2c1C(=O)c1c(O)c3c(c(O)c1C2=O)C[C@@](O)(C(=O)CO)C[C@@H]3O[C@H]1C[C@H](N)[C@@H](O)[C@H](C)O1 | i | nt
C/C(Cn1nnc2ccccc21)=N/OC(=O)c1c(F)cccc1F | i | 53
COc1ccc(SCC(=O)c2cn(CCC#N)c3ccccc23)cc1 | nt | i
CC(C)c1nc2ccc(N)cc2s1 | i | i
CCCC1C2CN(Cc3ccccc3)CC=C2C(C#N)=C(N)C1(C#N)C#N (centres undefined) | -4.6 | i
Cn1c(/C(C#N)=C(\O)CN2C(=O)CCC2=O)nc2ccccc21 | i | i
COC(=O)c1cnn(-c2c(Cl)cccc2Cl)c1C=C(C#N)C#N | i | i
C/C(=N\NC(=O)c1ccc(O)cc1)c1ccc(S(=O)(=O)NCc2ccco2)cc1 | nt | 29
O=C(NC1CCCCC1)C(c1ccco1)N(Cc1ccccc1)C(=O)Cn1nnc2ccccc21 (centres undefined) | i | i
CCN1/C(=C(\C#N)c2nc(C#N)c(C#N)nc2N2CCOCC2)Nc2ccccc21 | -3.2 | i
COc1ccccc1C1C=C(c2cccnc2)Nc2nc3ccccc3n21 (centres undefined) | -4.8 | i
O=C(CSc1n[nH]c(=O)[nH]c1=O)Nc1ccccc1C(=O)c1ccccc1 | nt | 38
CCN1C=CC2=C(C#N)C(N)C(C#N)(C#N)C(c3cccs3)C2C1 (centres undefined) | -6.3 | i
SMILES | LANA-nucl inh | BasE inh
CC(Cn1nnc2ccccc21)C(=O)O (centres undefined) | nt | i
CC(=O)N1CC=C2C(C#N)=C(N)C(C#N)(C#N)C(Cc3ccccc3)C2C1 (centres undefined) | i | i
COc1ccc(S(=O)(=O)c2ccc(O)cc2)cc1 | i | 51
C/C(=N\NC(=S)NC1CCCCC1)c1ccc(S(=O)(=O)NCc2ccco2)cc1 | nt | i
CCC(=O)Nc1cccc(C2=NN(C(C)=O)C(c3ccc(F)cc3)O2)c1 (centres undefined) | i | i
N#CC1=C2SCN(Cc3ccccc3)CN2C(=O)CC1c1cccs1 (centres undefined) | i | i
COc1cccc2c1C(=O)c1c(O)c3c(c(O)c1C2=O)C[C@@](O)(C(C)=O)C[C@@H]3O[C@H]1C[C@H](N)[C@H](O)[C@H](C)O1 | -8.3 | nt
O=C(Cc1ccccc1)O/N=C/c1ccc2c(c1)OCO2 | i | i
COc1ccccc1OCc1ccc(C(=O)Nc2ccccc2Cl)o1 | i | i
N#CCCn1cc(C(=O)CSc2ccccn2)c2ccccc21 | nt | 32
Cc1ccc(C)c(OCc2nnc(SCN3C(=O)c4ccccc4C3=O)o2)c1 | nt | i
CN(C)/C=C1\SC(=S)N(c2ccc(Br)cc2)C1=O | -8.9 | i
CCc1nc2ccc(C(=O)NCCc3ccco3)cc2nc1CC | -2.2 | i
CO[C@H]1O[C@H](COC(=O)c2ccccc2)[C@@H](O)[C@H](O)[C@H]1OC(=O)c1ccccc1 | nt | i
CN1c2ccccc2C(=O)/C(=N\Nc2ccccc2Cl)S1(=O)=O | -2.4 | i
O=C1/C(=C/C2=Cc3ccccc3OC2)SC(=S)N1C1CCS(=O)(=O)C1 (centres undefined) | i | i
O=C(c1ccc2cn[nH]c2c1)N1CCC2(CC1)OCCO2 | i | i
CC(C)Cn1c(SCC(=O)N2CCCC2=O)nc2cc(Cl)ccc2c1=O | nt | i
O=C(Nc1nonc1-c1nc2ccccc2[nH]1)c1ccncc1 | i | i
Nc1nc(-c2ccc(Cl)cc2Cl)cs1 | nt | i
NNc1nc(NN)c2c3c(sc2n1)CCCCC3 | i | i
CN1CC=C2C(C#N)=C(N)C(C#N)(C#N)C(CCc3ccccc3)C2C1 (centres undefined) | -2.9 | i
N#CCN(CC#N)S(=O)(=O)c1ccccc1 | i | i
COc1ccc(S(=O)(=O)NNC(N)=S)cc1 | i | i
COc1nc(C)ccc1-c1noc(-c2ccccc2)n1 | i | i
SMILES | LANA-nucl inh | BasE inh
CN(C)c1ccc2nc3ccc(=[N+](C)C)cc-3sc2c1 | -2.4 | nt
CSc1nc(C)cc(OCC(=O)NCCOc2ccc(C)cc2)n1 | i | i
CCCCc1cc(=O)oc2c(CN(C)C)c(O)ccc12 | i | i
C=CCn1c(=O)c(C(=O)NC)c(O)c2ccccc21 | i | i
CC(=O)N1N=C(c2cccc(I)c2)OC1c1ccncc1 (centres undefined) | i | 59
CN1c2ccccc2C(=O)C(=C2SCCCS2)S1(=O)=O | i | i
O=C1c2c(O)ccc(O)c2C(=O)c2c(NCCNCCO)ccc(NCCNCCO)c21 | -9.1 | i
COC(=O)c1cc(-c2cocc2C=C(C#N)C#N)ccc1Cl | -4.7 | i
CC[C@@]1(O)C(=O)OCc2c1cc1n(c2=O)Cc2cc3c(CN(C)C)c(O)ccc3nc2-1 | -9! | i
COc1ccccc1C1C2=C(CC(C)(C)CC2=O)Nc2nc3ccccc3n21 (centres undefined) | i | i
Cc1nc2c(c(C)nn2C)c(C)c1CCC(=O)NCc1ccccc1 | i | i
C=CCN(CC(=O)Nc1ccc(C)cc1)c1ccccc1 | nt | i
CC(=O)[C@]1(O)Cc2c(O)c3c(c(O)c2[C@@H](O[C@H]2C[C@H](N)[C@H](O)[C@H](C)O2)C1)C(=O)c1ccccc1C3=O | -10! | nt
O=C(CSc1n[nH]c(=O)[nH]c1=O)Nc1ccc(Br)cc1Br | nt | i
O=C(CSc1nnc(-c2cccs2)o1)N1c2ccccc2OCC1c1ccccc1 (centres undefined) | nt | i
CC(CNC(=O)c1cc(C2CC2)[nH]n1)c1ccccc1 (centres undefined) | i | i
CSc1cc(-c2ccc(F)cc2)nn1S(=O)(=O)c1ccc(C)cc1 | nt | i
Cc1cc(=O)n2nc(N(C)CC(=O)NC3CCCc4ccccc43)sc2n1 (centres undefined) | -2.3 | i
CCOC(=O)c1cc2sccc2n1CC(=O)NC1CCC(C)CC1 (centres undefined) | i | i
Cc1cccc(OCCNC(=O)c2sc3nc[nH]c(=O)c3c2C)c1 | nt | i
CN1C(=S)N(c2ccc(Cl)cc2)C(=O)/C1=C/c1ccccc1O | nt | i

From PubChem BioAssay
